This passage reports IC50 and Activity results from ChEMBL document CHEMBL2331471, “Vegfrecine, an inhibitor of VEGF receptor tyrosine kinases isolated from the culture broth of Streptomyces sp” (J Nat Prod, 2013).

The target of data set [1] is Vascular endothelial growth factor receptor 3 (Homo sapiens, UniProt P35916). In words: Inhibition of Flt4 (unknown origin) after 20 mins by scintillation counting. An outline of the steps: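 Radiometric filter-plate kinase assay for Flt-1, Flt-4 and PDGFR-α. Buffer: 20 mM Tris-HCl pH 7.4, 3 mM MnCl2, 3 mM MgCl2, 50 μg/mL poly GluTyr, 100 mM NaCl, Na3VO4, DTT, 0.5% BSA. Kinase (55 ng) plus compound in 2% DMSO buffer; reaction started with 4 μM ATP/32P-ATP solution. Ran 20 min at room temperature, stopped with 30% TCA, washed with 15% TCA, scintillation counted.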

The subject of data set [2] is NIH3T3. In words: Cytotoxicity against mouse NIH/3T3 cells overexpressing Flt-1 (unknown origin) after 48 hrs. Particulars: nih3t3, 48 h. The format is cell-based. An outline of the steps:
(§1)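 MTT viability assay: NIH3T3-Flt-1 or NIH3T3-KDR cells, grown in DMEM with 10% FCS, glutamine and 200 μg/mL G418, were seeded at 3 × 10^3 cells/well with or without test samples and incubated 2 days. MTT was then added for 2 h, formazan dissolved overnight in 10% SDS, and absorbance read at 570 nm.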

The target in data set [3] is T1, Vascular endothelial growth factor receptor 1 (Homo sapiens, UniProt P17948). In words: Inhibition of GST-Flt1 kinase domain (unknown origin) expressed in baculovirus infected Sf9 cells after 20 mins by scintillation counting.
The target of data set [4] is T1, Vascular endothelial growth factor receptor 1. In words: Inhibition of ligand-induced phosphorylation of Flt-1 (unknown origin) overexpressed in NIH-3T3 cells at 10 uM after 2 hrs by immunoblotting. The format is cell-based. To be noted: NIH3T3. An outline of the steps:
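Subconfluent NIH3T3-Flt-1 cells were serum-starved 16 h, exposed to samples for 2 h, then stimulated 5 min with 50 ng/mL recombinant human VEGF-A. Cells were lysed in HEPES/Triton buffer containing Na3VO4, PMSF and aprotinin. Lysates were immunoblotted with anti-phosphotyrosine, anti-Flt-1 and anti-actin antibodies.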
A general note: Immunoblotting shows a protein as a band on a membrane.

Data set [5] deals with Platelet-derived growth factor receptor alpha (Homo sapiens, UniProt P16234). In words: Inhibition of PDGFR-alpha (unknown origin) after 20 mins by scintillation counting.
For data set [6], the target named is Fibroblast growth factor receptor (Homo sapiens, UniProt P22607+P11362+P22455+P21802). In words: Inhibition of FGFR (unknown origin) after 20 mins by scintillation counting. The format is protein assay.
Data set [7] concerns NIH3T3. In words: Cytotoxicity against mouse NIH/3T3 cells overexpressing Flt-1 (unknown origin) at 10 uM after 2 hrs. The format is cell-based. To be noted: nih3t3, 2 h.
In data set [8] the target is Epidermal growth factor receptor (Homo sapiens, UniProt P00533). In words: Inhibition of EGFR (unknown origin) after 20 mins by scintillation counting.
Data set [9] has as its system NIH3T3. In words: Cytotoxicity against mouse NIH/3T3 cells overexpressing KDR (unknown origin) after 48 hrs. The format is cell-based. To be noted: nih3t3, 48 h. An outline of the steps:
as §1

Data set [10] addresses Platelet-derived growth factor receptor beta (Homo sapiens, UniProt P09619). In words: Inhibition of PDGFR-beta (unknown origin) after 20 mins by scintillation counting.
The target of data set [11] is Vascular endothelial growth factor receptor 2 (Homo sapiens, UniProt P35968).

As a reminder, the IC50 is the concentration that inhibits the measured activity by half. A higher IC50 goes with a need for much substance.

Calls of active or inactive are those of the source. No cut-off for these calls is given here.

Sequence of Vascular endothelial growth factor receptor 3 (P35916 whole entry): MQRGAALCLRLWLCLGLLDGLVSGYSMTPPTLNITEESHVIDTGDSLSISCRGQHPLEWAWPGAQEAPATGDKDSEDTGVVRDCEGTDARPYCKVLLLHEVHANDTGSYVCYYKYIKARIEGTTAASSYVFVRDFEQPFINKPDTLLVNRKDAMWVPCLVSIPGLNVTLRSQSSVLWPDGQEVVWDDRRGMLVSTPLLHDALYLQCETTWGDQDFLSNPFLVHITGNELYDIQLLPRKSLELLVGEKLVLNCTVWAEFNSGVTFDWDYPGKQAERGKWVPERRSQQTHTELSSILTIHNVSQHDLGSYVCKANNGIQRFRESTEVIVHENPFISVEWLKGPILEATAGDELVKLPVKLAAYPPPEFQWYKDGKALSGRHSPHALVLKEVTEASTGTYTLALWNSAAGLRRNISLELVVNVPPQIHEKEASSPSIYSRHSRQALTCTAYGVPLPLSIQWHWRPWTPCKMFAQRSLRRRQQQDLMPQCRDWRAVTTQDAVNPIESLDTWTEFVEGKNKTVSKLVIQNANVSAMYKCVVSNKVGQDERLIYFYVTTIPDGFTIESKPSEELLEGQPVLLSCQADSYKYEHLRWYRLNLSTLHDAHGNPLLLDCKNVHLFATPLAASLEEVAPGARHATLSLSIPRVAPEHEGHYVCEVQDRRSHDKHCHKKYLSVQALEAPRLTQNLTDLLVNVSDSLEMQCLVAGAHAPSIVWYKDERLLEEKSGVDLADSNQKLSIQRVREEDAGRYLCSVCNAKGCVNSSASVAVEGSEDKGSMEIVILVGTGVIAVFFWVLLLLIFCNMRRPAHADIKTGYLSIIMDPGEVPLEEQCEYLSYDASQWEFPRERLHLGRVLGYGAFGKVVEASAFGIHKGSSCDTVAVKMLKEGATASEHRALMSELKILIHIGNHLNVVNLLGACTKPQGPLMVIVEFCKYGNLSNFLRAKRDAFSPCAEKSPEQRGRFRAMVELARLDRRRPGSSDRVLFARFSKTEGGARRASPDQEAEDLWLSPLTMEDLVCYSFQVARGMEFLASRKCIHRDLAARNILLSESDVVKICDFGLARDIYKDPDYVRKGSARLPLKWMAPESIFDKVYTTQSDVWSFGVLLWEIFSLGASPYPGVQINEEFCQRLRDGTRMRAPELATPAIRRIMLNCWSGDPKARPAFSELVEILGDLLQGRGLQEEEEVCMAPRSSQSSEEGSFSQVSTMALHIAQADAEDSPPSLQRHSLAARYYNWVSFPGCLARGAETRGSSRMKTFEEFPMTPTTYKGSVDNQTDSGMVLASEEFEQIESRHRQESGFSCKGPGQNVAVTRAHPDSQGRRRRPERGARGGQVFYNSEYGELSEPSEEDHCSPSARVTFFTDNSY
T1 sequence (P17948 whole entry, the tested form may be a part): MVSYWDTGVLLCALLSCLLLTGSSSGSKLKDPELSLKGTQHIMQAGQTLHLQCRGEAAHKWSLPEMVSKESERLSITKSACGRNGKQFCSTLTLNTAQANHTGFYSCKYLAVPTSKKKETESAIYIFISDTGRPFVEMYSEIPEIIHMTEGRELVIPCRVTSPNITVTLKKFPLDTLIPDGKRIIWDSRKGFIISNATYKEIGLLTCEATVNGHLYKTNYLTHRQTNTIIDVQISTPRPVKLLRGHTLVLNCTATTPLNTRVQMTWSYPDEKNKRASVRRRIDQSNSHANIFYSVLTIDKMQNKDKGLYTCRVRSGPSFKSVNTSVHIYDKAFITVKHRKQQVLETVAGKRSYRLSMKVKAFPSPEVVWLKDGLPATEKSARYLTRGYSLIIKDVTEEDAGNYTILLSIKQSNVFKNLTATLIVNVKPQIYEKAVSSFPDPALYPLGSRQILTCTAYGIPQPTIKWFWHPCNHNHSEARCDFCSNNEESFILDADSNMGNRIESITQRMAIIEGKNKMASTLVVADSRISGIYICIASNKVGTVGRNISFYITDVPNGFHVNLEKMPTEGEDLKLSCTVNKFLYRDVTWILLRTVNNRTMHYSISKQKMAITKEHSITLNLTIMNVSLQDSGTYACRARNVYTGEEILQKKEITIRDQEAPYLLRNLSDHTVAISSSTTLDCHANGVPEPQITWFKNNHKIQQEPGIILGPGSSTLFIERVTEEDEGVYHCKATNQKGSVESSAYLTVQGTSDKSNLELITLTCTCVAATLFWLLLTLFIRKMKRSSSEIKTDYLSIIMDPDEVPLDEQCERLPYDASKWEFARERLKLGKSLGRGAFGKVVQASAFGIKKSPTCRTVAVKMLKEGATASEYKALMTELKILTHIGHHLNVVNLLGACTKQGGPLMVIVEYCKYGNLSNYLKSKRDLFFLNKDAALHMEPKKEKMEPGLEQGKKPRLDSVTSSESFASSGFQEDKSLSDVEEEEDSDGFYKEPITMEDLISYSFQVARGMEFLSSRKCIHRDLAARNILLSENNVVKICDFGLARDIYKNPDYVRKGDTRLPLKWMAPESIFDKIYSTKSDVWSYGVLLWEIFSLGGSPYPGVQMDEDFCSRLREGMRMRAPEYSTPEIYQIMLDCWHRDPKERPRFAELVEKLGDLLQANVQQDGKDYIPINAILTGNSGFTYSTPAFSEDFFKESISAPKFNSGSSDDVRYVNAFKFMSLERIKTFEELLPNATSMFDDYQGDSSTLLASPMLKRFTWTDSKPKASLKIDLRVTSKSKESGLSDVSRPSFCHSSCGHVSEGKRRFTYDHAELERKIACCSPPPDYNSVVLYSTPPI
Sequence of Epidermal growth factor receptor (P00533 whole entry): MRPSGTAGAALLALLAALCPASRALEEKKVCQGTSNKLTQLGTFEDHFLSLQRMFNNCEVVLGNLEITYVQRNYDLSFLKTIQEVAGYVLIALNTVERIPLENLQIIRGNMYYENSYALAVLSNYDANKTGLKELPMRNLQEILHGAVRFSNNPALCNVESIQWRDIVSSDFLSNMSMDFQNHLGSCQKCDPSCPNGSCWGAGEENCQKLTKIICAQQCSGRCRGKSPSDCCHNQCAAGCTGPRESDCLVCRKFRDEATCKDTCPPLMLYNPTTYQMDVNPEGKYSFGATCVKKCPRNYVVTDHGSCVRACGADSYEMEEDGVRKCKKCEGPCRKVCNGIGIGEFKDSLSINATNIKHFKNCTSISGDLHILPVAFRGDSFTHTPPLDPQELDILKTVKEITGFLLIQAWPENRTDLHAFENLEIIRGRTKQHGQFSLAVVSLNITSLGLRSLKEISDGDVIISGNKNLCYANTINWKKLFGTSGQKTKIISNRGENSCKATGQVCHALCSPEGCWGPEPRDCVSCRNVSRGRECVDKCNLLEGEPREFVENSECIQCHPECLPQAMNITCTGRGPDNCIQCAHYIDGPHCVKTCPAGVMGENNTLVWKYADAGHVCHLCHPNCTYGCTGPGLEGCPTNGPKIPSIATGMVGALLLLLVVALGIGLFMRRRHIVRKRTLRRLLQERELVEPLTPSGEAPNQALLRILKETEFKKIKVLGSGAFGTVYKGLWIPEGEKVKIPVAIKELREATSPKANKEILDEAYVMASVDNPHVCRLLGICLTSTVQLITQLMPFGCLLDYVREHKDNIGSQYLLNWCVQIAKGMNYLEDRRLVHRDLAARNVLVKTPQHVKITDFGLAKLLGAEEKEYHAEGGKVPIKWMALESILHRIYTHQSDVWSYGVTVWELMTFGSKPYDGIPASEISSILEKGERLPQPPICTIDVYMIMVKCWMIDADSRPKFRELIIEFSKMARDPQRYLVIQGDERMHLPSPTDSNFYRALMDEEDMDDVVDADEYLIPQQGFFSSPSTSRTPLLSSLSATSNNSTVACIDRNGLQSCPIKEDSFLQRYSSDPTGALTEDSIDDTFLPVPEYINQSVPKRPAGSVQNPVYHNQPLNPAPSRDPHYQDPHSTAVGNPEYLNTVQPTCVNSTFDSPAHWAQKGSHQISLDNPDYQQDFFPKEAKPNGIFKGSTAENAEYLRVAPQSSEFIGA
Sequence of Platelet-derived growth factor receptor beta (P09619 whole entry): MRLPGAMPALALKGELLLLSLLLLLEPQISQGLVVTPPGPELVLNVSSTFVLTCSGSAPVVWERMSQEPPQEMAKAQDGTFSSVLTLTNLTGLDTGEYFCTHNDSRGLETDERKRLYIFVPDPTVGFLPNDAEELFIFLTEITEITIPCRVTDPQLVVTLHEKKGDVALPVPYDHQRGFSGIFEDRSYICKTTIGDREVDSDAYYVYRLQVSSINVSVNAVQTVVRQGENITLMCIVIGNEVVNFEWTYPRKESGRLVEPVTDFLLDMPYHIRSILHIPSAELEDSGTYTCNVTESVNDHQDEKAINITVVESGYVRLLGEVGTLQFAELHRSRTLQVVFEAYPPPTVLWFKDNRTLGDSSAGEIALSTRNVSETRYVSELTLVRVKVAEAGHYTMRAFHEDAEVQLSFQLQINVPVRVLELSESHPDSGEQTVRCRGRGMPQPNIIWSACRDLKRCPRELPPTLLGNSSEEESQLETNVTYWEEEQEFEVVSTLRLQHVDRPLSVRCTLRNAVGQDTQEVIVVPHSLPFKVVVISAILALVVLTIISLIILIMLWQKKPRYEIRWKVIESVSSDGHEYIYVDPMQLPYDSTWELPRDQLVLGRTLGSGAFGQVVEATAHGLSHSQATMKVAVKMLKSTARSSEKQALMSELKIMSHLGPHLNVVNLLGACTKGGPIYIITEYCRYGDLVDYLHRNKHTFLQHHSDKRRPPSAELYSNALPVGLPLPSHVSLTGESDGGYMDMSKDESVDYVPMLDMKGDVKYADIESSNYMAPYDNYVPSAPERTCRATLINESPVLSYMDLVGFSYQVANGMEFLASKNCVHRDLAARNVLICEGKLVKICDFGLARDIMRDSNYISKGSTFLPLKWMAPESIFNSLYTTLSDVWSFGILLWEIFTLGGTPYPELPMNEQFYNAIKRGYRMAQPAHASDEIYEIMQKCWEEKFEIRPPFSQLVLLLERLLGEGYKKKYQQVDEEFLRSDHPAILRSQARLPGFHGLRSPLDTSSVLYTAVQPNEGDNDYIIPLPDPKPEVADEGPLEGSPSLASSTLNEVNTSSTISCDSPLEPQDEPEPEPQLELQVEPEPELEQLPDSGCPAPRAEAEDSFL

In the case of `Cc1cc(C)c(/C=C2\C(=O)Nc3ccccc32)[nH]1` [SEMAXANIB], the IC50 in [1] was 500 nM.
As to `NC(=O)C1=C(N)C(=O)C=C(Nc2ccccc2O)C1=O` [VEGFRECINE], the Activity in [2] was 3 µM; in data set [7], “Non-toxic”; in data set [9], 12 µM. For the same compound, the IC50 in data set [3] was determined as 18 nM; in data set [5], 3.2 µM; in [6] it was 0.73 µM; in [1], 1.8 nM; in [8], 2600 nM; in [10] it was 480 nM. In data set [11], this compound yielded an IC50 of 11 nM. For the same compound, the outcome in [4] was Active.
